Values after ≈ are worked out from the molar mass of the structure shown.
Assays:
[1] = Cytotoxicity against african green monkey Vero cells after 72 hrs by Cell titer Glo assay; format: cell-based; settings: chlorocebus sabaeus
Outline: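 VERO cells exposed to compounds for 72 h, run in parallel with the M. tuberculosis dose-response assay. Viability read by ATP-based luminescence (Cell Titer-Glo). CC50 taken from the dose-response curve by curve fitting.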

[2] = tested on: Mycobacterium tuberculosis; experiment: Antimycobacterial activity against Mycobacterium tuberculosis H37Rv by microplate Alamar blue assay; format: functional, organism-based
Outline: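 M. tuberculosis H37Rv (ATCC 27294) grown in BACTEC 12B medium, broth microdilution read by Alamar Blue (MABA). Ten 2-fold dilutions, typically 100 to 0.19 µg/mL. IC90 = concentration giving 90% fluorescence reduction relative to controls; IC50 at 50%. Both taken from dose-response curve by curve fitting. Run alongside a parallel VERO cytotoxicity assay.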

Row | Compound | CC50 at 72 h [1] | IC50 [2] | IC90 [2]
1 | Nc1cccc(/C=N/NC(=O)c2cnccn2)c1 | > 30 mg/L | > 100 mg/L | > 100 mg/L
2 | CCNC(=S)NNC(=O)c1cnccn1 | 29.8 mg/L (≈ 132 µM) | 11.4 mg/L (≈ 50.5 µM) | 16.9 mg/L (≈ 74.9 µM)
3 | COc1cc(/C=N/NC(=O)c2cnccn2)ccc1O | > 30 mg/L | > 100 mg/L | > 100 mg/L
4 | Cc1ccc2nc(Cl)c(/C=N/NC(=O)c3cnccn3)cc2c1 | > 30 mg/L | > 100 mg/L | > 100 mg/L
5 | O=C(N/N=C/c1ccc(O)cc1)c1cnccn1 | > 30 mg/L | > 100 mg/L | > 100 mg/L
6 | O=C(N/N=C/c1ccc(Cl)cc1)c1cnccn1 | > 30 mg/L | > 100 mg/L | > 100 mg/L
7 | COc1ccc(/C(C)=N/NC(=O)c2cnccn2)cc1 | > 30 mg/L | > 100 mg/L | > 100 mg/L
8 | NNC(=O)c1cnccn1 [PYRAZINE CARBOXYLIC ACID HYDRAZIDE] | > 30 mg/L | > 100 mg/L | > 100 mg/L
9 | COc1ccc2nc(Cl)c(/C=N/NC(=O)c3cnccn3)cc2c1 | 5.37 mg/L (≈ 15.7 µM) | > 100 mg/L | > 100 mg/L
10 | O=C(N/N=C/c1ccccc1O)c1cnccn1 | 11.4 mg/L (≈ 47.2 µM) | > 100 mg/L | > 100 mg/L
11 | O=C(N/N=C/c1cccc(O)c1)c1cnccn1 | > 30 mg/L | > 100 mg/L | > 100 mg/L
12 | COc1ccc(/C=N/NC(=O)c2cnccn2)cc1 | > 30 mg/L | > 100 mg/L | > 100 mg/L
13 | C/C(=N\NC(=O)c1cnccn1)c1ccc(Br)cc1 | > 30 mg/L | > 100 mg/L | > 100 mg/L
